Reference: ChEMBL document CHEMBL1770118, “A new class of β-carboline alkaloid-peptide conjugates with therapeutic efficacy in acute limb ischemia/reperfusion injury” (Eur J Med Chem, 2011)
Active and inactive are the calls of the source. The rule behind the calls is not given here. *1 amine or outer side, *2 acyl side, *3 side chain or, on linkers, in order; H or OH if unused. Where a SMILES comes first, the peptide text is derived from it. [ ]: non-standard residue; d: D form. X2 = COc1cc([C@@H]2c3[nH]c4ccccc4c3C[C@@H](C(=O)[*:2])N2[*:1])ccc1O; X3 = COc1ccc([C@@H]2c3[nH]c4ccccc4c3C[C@@H](C(=O)[*:2])N2[*:1])cc1; X1 = O=C([C@@H]1Cc2c([nH]c3ccccc23)[C@@H](c2ccccc2O)N1[*:1])[*:2]

How the values were obtained:
[1] = system: Rattus norvegicus; experiment: Antithrombotic activity in Wistar rat assessed as reduction of dry thrombus weight at 10 umol/kg; assay type: functional, organism-based
[2] = system: PC-12; experiment: Antioxidant activity in rat PC12 cells assessed as protection against hydrogen peroxide-induced reduction of cell viability pretreated 1 he before […] incubated for 1 hr followed by washout measured after 14 hrs by MTT assay; assay type: functional, cell-based
In short: (§1)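 PC12 cells were grown in DMEM with 10% heat-inactivated horse serum and 5% FBS, then seeded at 20,000/well on poly-lysine. After 24 h, cells were pretreated with compound at five concentrations for 1 h. Damage was 1 h with: NO, 2 mM sodium nitroprusside; H₂O₂, 1 mM; ·OH, H₂O₂/Fe(II). Medium was replaced, and MTT survival was read after 14 h. EC50 was derived.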

[3] = system: PC-12; experiment: Antioxidant activity in rat PC12 cells assessed as protection against hydroxyl radical-induced reduction of cell viability pretreated 1 he before […] incubated for 1 hr followed by washout measured after 14 hrs by MTT assay; assay type: functional, cell-based; in short: as §1
[4] = system: PC-12; experiment: Antioxidant activity in rat PC12 cells assessed as protection against nitric oxide-induced reduction of cell viability pretreated 1 he before nitric oxide challenge incubated for 1 hr followed by washout measured after 14 hrs by MTT assay; assay type: functional, cell-based; in short: as §1

| Compound | Activity [1] | EC50 [2] | EC50 [3] | EC50 [4] |
| --- | --- | --- | --- | --- |
| C[C@H](NC(=O)[C@@H]1CCCN1C(=O)[C@H](CCCN=C(N)N)NC(=O)CN)C(=O)N[C@@H](CCCCN)C(=O)O (H-GRPAK-OH) | Active |  |  |  |
| C[C@H](NC(=O)[C@@H]1Cc2c([nH]c3ccccc23)[C@@H](c2ccccc2O)N1)C(=O)N[C@@H](CCCNC(=N)N)C(=O)N1CCC[C@H]1C(=O)N[C@@H](C)C(=O)N[C@@H](CCCCN)C(=O)O (H-[X1]ARPAK-OH) | Active |  |  |  |
| COc1cc([C@H]2N[C@H](C(=O)O)Cc3c2[nH]c2ccccc32)ccc1O |  | 38 µM | 72 µM | 77 µM |
| C[C@H](N)C(=O)N[C@@H](CCCN=C(N)N)C(=O)N1CCC[C@H]1C(=O)N[C@@H](C)C(=O)N[C@@H](CCCCN)C(=O)O (H-ARPAK-OH) | Active |  |  |  |
| O=C(O)[C@@H]1Cc2c([nH]c3ccccc23)[C@@H](c2ccccc2O)N1 |  | 38 µM | 72 µM | 77 µM |
| COc1ccc([C@H]2N[C@H](C(=O)NCC(=O)N[C@@H](CCCNC(=N)N)C(=O)N3CCC[C@H]3C(=O)N[C@@H](C)C(=O)N[C@@H](CCCCN)C(=O)O)Cc3c2[nH]c2ccccc32)cc1 (H-[X3]GRPAK-OH) | Active |  |  |  |
| COc1cc([C@H]2N[C@H](C(=O)NCC(=O)N[C@@H](CCCNC(=N)N)C(=O)N3CCC[C@H]3C(=O)N[C@@H](C)C(=O)N[C@@H](CCCCN)C(=O)O)Cc3c2[nH]c2ccccc32)ccc1O (H-[X2]GRPAK-OH) | Active |  |  |  |
| C[C@H](NC(=O)[C@@H]1CCCN1C(=O)[C@H](CCCNC(=N)N)NC(=O)CNC(=O)[C@@H]1Cc2c([nH]c3ccccc23)[C@@H](c2ccccc2O)N1)C(=O)N[C@@H](CCCCN)C(=O)O (H-[X1]GRPAK-OH) | Active |  |  |  |
| COc1ccc([C@H]2N[C@H](C(=O)O)Cc3c2[nH]c2ccccc32)cc1 |  | 38 µM | 72 µM | 77 µM |
| COc1ccc([C@H]2N[C@H](C(=O)N[C@@H](C)C(=O)N[C@@H](CCCNC(=N)N)C(=O)N3CCC[C@H]3C(=O)N[C@@H](C)C(=O)N[C@@H](CCCCN)C(=O)O)Cc3c2[nH]c2ccccc32)cc1 (H-[X3]ARPAK-OH) | Active |  |  |  |
| COc1cc([C@H]2N[C@H](C(=O)N[C@@H](C)C(=O)N[C@@H](CCCNC(=N)N)C(=O)N3CCC[C@H]3C(=O)N[C@@H](C)C(=O)N[C@@H](CCCCN)C(=O)O)Cc3c2[nH]c2ccccc32)ccc1O (H-[X2]ARPAK-OH) | Active |  |  |  |
